Source: ChEMBL document CHEMBL3769317, “Aminothiazoles as Potent and Selective Sirt2 Inhibitors: A Structure-Activity Relationship Study” (J Med Chem, 2016)
Where a name gives a salt, the structure may show the parent alone. Blank lines part the entries; values can stand above or below the compound they belong to. Activity calls are given as the source filed them. The rule behind the calls is not given here. Where a SMILES comes first, the peptide text is derived from it. Bridges are numbered along the chain shown (N, C = ends). The star is where a group is joined. Tfa = O=C(C(F)(F)F)*

How the values were obtained:
[1] = biological target: T1, NAD-dependent protein deacetylase sirtuin-1 (Homo sapiens) (UniProt Q96EB6); experiment: Inhibition of GST-tagged human SIRT1 (133 to 747 amino acids) using ZMAL as substrate at 200 uM after 4 hrs by fluorescence-based microplate reader method
T1 sequence (whole entry): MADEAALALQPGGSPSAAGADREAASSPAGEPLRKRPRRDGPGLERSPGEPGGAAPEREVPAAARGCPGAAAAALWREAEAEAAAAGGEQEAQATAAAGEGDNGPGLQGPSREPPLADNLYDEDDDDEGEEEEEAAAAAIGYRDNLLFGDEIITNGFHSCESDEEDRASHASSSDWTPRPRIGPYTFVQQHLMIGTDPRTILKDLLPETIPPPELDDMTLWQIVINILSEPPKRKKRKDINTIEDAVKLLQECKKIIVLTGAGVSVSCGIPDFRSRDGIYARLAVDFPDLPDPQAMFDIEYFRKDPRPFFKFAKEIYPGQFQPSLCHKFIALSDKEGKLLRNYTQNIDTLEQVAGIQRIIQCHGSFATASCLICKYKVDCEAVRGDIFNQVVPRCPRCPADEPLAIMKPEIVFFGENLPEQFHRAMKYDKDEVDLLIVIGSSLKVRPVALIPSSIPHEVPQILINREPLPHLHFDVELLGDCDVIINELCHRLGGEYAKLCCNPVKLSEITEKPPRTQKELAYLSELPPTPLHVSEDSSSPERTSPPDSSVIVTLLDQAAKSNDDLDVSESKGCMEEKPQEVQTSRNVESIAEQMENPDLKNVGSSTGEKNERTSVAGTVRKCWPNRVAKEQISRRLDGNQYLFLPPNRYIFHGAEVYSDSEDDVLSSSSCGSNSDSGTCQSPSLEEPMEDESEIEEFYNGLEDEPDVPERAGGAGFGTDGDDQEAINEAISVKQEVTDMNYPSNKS

[2] = biological target: T2, NAD-dependent protein deacetylase sirtuin-1 (Homo sapiens, UniProt Q96EB6); experiment: Inhibition of GST-tagged human SIRT1 (133 to 747 amino acids) using ZMAL as substrate after 4 hrs by fluorescence-based microplate reader method
T2 sequence (Q96EB6 whole entry): T1 sequence (whole entry)

[3] = biological target: T3, NAD-dependent protein deacetylase sirtuin-2 (Homo sapiens, UniProt Q8IXJ6); experiment: Inhibition of human SIRT2
T3 sequence (Q8IXJ6 whole entry): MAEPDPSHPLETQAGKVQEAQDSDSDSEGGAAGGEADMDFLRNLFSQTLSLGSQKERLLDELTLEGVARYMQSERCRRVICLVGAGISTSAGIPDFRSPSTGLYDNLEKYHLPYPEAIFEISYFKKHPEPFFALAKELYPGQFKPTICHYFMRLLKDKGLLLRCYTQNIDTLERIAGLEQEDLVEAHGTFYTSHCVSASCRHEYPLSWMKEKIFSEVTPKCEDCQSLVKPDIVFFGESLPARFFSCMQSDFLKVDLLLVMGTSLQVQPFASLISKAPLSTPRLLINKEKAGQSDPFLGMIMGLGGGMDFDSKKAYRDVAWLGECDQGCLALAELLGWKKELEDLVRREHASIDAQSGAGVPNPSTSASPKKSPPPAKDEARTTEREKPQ

[4] = biological target: T2, NAD-dependent protein deacetylase sirtuin-1; experiment: Inhibition of human SIRT1 using RHKK(Ac)-AMC as substrate preincubated for 10 mins followed by substrate addition by fluorescence assay
[5] = biological target: T3, NAD-dependent protein deacetylase sirtuin-2; experiment: Inhibition of human SIRT2 using RHKK(Ac)-AMC as substrate preincubated for 10 mins followed by substrate addition by fluorescence assay
[6] = biological target: T2, NAD-dependent protein deacetylase sirtuin-1; experiment: Inhibition of human SIRT1 by fluorometric assay
Procedure, shortened: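 Fluorescence-based homogeneous assay with ZMAL (Cbz-Lys(acetyl)-AMC) substrate at 10,5 µM final and NAD+ at 500 µM final, in Tris/NaCl/KCl buffer pH 8.0 with 5% (v/v) DMSO final. Incubated 4 h at 37 °C, then stopped with trypsin/nicotinamide for 20 min at 37 °C. Read at ex 390/em 460 nm against no-inhibitor controls, at least duplicates.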

[7] = biological target: T4, NAD-dependent protein deacetylase sirtuin-2 (Homo sapiens) (UniProt Q8IXJ6); experiment: Inhibition of SIRT2 in human HeLa cells assessed as tubulin acetylation at 10 uM after 1 hr by Western blotting method; format: cell-based
T4 sequence (whole entry): T3 sequence (Q8IXJ6 whole entry)
Procedure, shortened: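 HeLa cells grown in high-glucose DMEM with 10% FCS and kanamycin at 37 °C, 5% CO2. 1.5 x 10^4 cells per well were plated overnight, then exposed to compound for 1 h from 10 mM DMSO stocks, with DMSO vehicle controls. Cells were lysed in reducing sample buffer and run on SDS-PAGE/PVDF. Blots were probed for acetyl-α-tubulin Lys40 (6-11B-1) and then GAPDH. Values were normalized to the mean control on the same blot.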

[8] = biological target: T4, NAD-dependent protein deacetylase sirtuin-2 (Homo sapiens); experiment: Inhibition of SIRT2 in human HeLa cells assessed as tubulin hyperacetylation at 10 uM after 1 hr by DAPI staining-based immunofluorescence microscopy relative to control; format: cell-based
Procedure, shortened: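 HeLa cells, 0.5 x 10^4 per 12 mm coverslip, were plated overnight, then exposed for 1 h to 10 µM compound added from 10 mM DMSO stocks, with DMSO vehicle controls. The microtubule network was immunostained for acetylation and nuclei were counterstained with DAPI, followed by immunofluorescence microscopy.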

[9] = biological target: T3, NAD-dependent protein deacetylase sirtuin-2; experiment: Inhibition of N-terminal his6-tagged human SIRT2 (25 to 389 amino acids) using ZMAL as substrate after 4 hrs by fluorescence-based microplate reader method

SMILES: CC(C)[C@@H]1NC(=O)[C@H](Cc2c[nH]cn2)NC(=O)[C@H](Cc2ccc(O)cc2)NC(=O)[C@H]([C@@H](C)O)NC(=O)[C@H](Cc2c[nH]cn2)NC(=O)[C@H](Cc2ccc(O)cc2)NC(=O)CSC[C@@H](C(N)=O)NC(=O)[C@H](Cc2ccc(O)cc2)NC(=O)[C@H](Cc2ccc(O)cc2)NC(=O)[C@H](CC(N)=O)NC(=O)[C@H]([C@@H](C)O)NC(=O)[C@H](CCCNC(=N)N)NC(=O)[C@H](CCCNC(=N)N)NC(=O)[C@H](CCCCNC(=O)C(F)(F)F)NC1=O ({CH2CO}-YHTYHVK(Tfa)RRTNYYC-NH2; thioether N-14)
- IC50 [3]: 0.001 µM

SMILES: N#C/C(=C/c1ccc(-c2cc(Cl)ccc2Cl)o1)C(=O)Nc1cccc2ncccc12
- IC50 [6]: > 40 µM

Second part, the compound after the results:

- inhibition [1]: < 10%
- IC50 [2]: > 50 µM
SMILES: Cc1cc(C)nc(SCC(=O)Nc2ncc(Cc3cccc4ccccc34)s2)n1

- IC50 [4]: > 100 µM
- IC50 [5]: 1.45 µM
SMILES: COc1ccc2ccccc2c1Cn1cnc2sc3c(c2c1=O)CCC(NCc1cccnc1)C3 (stereo not given)

- inhibition [7]: Active
- inhibition [8]: Active
- inhibition [1]: 29%
- IC50 [9]: 0.18 µM
SMILES: Cc1cc(C)nc(SCC(=O)Nc2ncc(Cc3cccc4ccc(Cl)cc34)s2)n1
